B1: tRNA (parent)
chain: GUUCCGUUGGCGUAAUGGUAACGCGUCUCCCUCCUAAGGAGAAGACUGCGGGUUCGAGUCCCGUACGGAACG

Variants of: B1
Test: yeast fitness, log relative to wild type (ln ratio); higher = fitter; tRNA-Arg(CCU), competitive growth, 37 C, 1 M NaCl
Method in brief: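 BY4742 cells without the chromosomal tRNA-Arg(CCU) gene carried a combinatorial variant library on a HIS3 centromeric plasmid, from two independent transformations. After 4 generations in SC-HIS at 30 °C, pools spent ~6.5 generations (~26.5 h) in SC-HIS 1M NaCl at 37 °C, giving three outputs per input, and 125 bp paired-end Illumina reads counted the variants. Fitness is the natural log of each genotype's generations over the wild type's, with generations taken as OD-scaled log2 output/input frequency weighted by inverse variance across replicates.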

| Variant | yeast fitness (ln) |
| --- | --- |
| G1A C66U A69G A70U | -0.174 |
| G1A C27U C66A A69G A70G C71U | -0.325 |
| G1A A43C C66U | -0.172 |
| G1A A43C C46U A70U C71U | -0.116 |
| G1A G6A A43C C66U A70G | -0.213 |
| G1A G6A A43C C66U A70U | -0.374 |
| G1A C27U C66A A70G C71U | -0.346 |
| G1A C27U A43C A69G A70U C71U | -0.406 |
| G1A A43C C66U A69G A70U | -0.373 |
| G1A A43C C66U A69G A70G | -0.243 |
| G1A A43C C46U A70U | -0.0611 |
| G1A A43C C46U A70G | -0.166 |
| G1A C27U A43C C46U C66U C71U | -0.219 |
| G1A C27U C46U C66U C71U | -0.454 |
| G1A C27U A43C C46U C71U | -0.0315 |
| G1A G6A A43C C46U C66A A70U C71U | -0.171 |
| G1A G6A A43C A70U C71U | -0.218 |
| G1A A43C C66A A69G A70G C71U | -0.249 |
| G1A C46U A69G A70G C71U | -0.0298 |
| G1A A43C C46U A69G C71U | -0.0151 |
| G1A C27U A70U C71U | -0.34 |
| G1A C46U A69G C71U | -0.00219 |
| G1A G6A A43C C46U C66A A70U | -0.143 |
| G1A A69G C71U | -0.0087 |

| Variant | yeast fitness (ln) |
| --- | --- |
| G1A A43C C46U C66A A70U | -0.082 |
| G1A A43C C46U C66A A70G | -0.113 |
| G1A C27U A43C C66U C71U | -0.437 |
| G1A A43C A69G C71U | -0.0687 |
| G1A C27U C46U C66U A69G A70G C71U | -0.255 |
| G1A A43C C46U C71U | -0.00436 |
| G1A C27U A43C C46U C66U | -0.199 |
| G1A C27U A43C C46U C66A | -0.103 |
| G1A A43C C46U A69G A70U | -0.0688 |
| G1A A43C C46U A69G A70G | -0.104 |
| G1A C27U C46U | -0.0938 |
| G1A G6A A43C C46U C66U A70G C71U | -0.338 |
| G1A C27U C66A A69G A70U C71U | -0.303 |
| G1A C27U C66A A70U C71U | -0.243 |
| G1A A43C C46U C66U A70U C71U | -0.323 |
| G1A G6A A43C C66U A70U C71U | -0.405 |
| G1A A43C C46U C66U A70G | -0.1 |
| G1A A43C C46U C66U A70U | -0.124 |
| G1A A43C C46U A70G C71U | -0.032 |
| G1A C27U A43C C46U | -0.131 |
| G1A C27U A43C A70G C71U | -0.426 |
| G1A A43C A70U C71U | -0.32 |
| G1A G6A A69G C71U | -0.146 |
| G1A C27U C46U C66U A69G A70U | -0.286 |

| Variant | yeast fitness (ln) |
| --- | --- |
| G1A C27U C46U C66U A69G A70G | -0.251 |
| G1A G6A A69G A70G | -0.104 |
| G1A G6A A69G A70U | -0.166 |
| G1A C27U A43C A69G | -0.138 |
| G1A C27U A43C C66U A70G C71U | -0.32 |
| G1A C27U A43C C66U A70G | -0.333 |
| G1A C27U A43C C66U A70U | -0.201 |
| G1A G6A | -0.0503 |
| G1A A43C C46U C66U A69G A70U C71U | -0.469 |
| G1A C27U A43C C46U C66U A69G A70G C71U | -0.347 |
| G1A C46U C66U A70U | -0.201 |
| G1A C46U C66U A70G | -0.104 |
| G1A A43C C66A C71U | -0.275 |
| G1A C27U C46U C66U A70G C71U | -0.223 |
| G1A C27U A43C C66U A69G C71U | -0.343 |
| G1A C27U A69G C71U | -0.0706 |
| G1A C66A C71U | -0.113 |
| G1A G6A A43C C46U A70G C71U | -0.214 |
| G1A C27U A43C C66A A70U C71U | -0.423 |
| G1A C27U A43C C66A A69G A70U C71U | -0.431 |
| G1A C46U C66U A69G A70U C71U | -0.353 |
| G1A C27U C46U C66A A69G A70U C71U | -0.411 |
| G1A A43C | -0.119 |
| G1A G6A A43C C46U A69G A70G C71U | -0.252 |

| Variant | yeast fitness (ln) |
| --- | --- |
| G1A C66A A70G C71U | -0.0638 |
| G1A C46U A69G A70U | -0.0206 |
| G1A C46U A69G A70G | -0.127 |
| G1A A43C C66U A70G C71U | -0.235 |
| G1A C27U C46U C66A A69G A70G | -0.248 |
| G1A C27U C46U C66A A69G A70U | -0.179 |
| G1A C27U A43C C46U C66U A69G C71U | -0.361 |
| G1A C27U A43C C66U A70U C71U | -0.51 |
| G1A G6A A43C C46U A69G C71U | -0.194 |
| G1A C27U A43C C46U A69G A70U C71U | -0.366 |
| G1A A69G A70G C71U | -0.0385 |
| G1A G6A C27U A43C C46U A70G | -0.285 |
| G1A A43C A69G A70U C71U | -0.366 |
| G1A C27U C46U C66A A69G C71U | -0.168 |
| G1A G6A A43C C66U A69G A70U C71U | -0.402 |
| G1A G6A A43C C46U A69G A70G | -0.251 |
| G1A G6A A43C C46U A69G A70U | -0.283 |
| G1A C66U A69G A70U C71U | -0.364 |
| G1A G6A A43C C46U | -0.0957 |
| G1A C27U C46U A69G A70U C71U | -0.301 |
| G1A A43C A69G A70U | -0.257 |
| G1A A43C A69G A70G | -0.11 |
| G1A C27U C46U C66U A69G A70U C71U | -0.504 |
| G1A | -0.0233 |

| Variant | yeast fitness (ln) |
| --- | --- |
| G1A A43C C46U C66A A69G C71U | -0.216 |
| G1A G6A A43C A69G A70U C71U | -0.503 |
| G1A G6A C27U A43C A70G C71U | -0.351 |
| G1A A69G | -0.141 |
| G1A A43C C66U C71U | -0.289 |
| G1A C27U A70G C71U | -0.11 |
| G1A C27U A43C C46U A70G C71U | -0.153 |
| G1A G6A A43C C66A A70G C71U | -0.297 |
| G1A C27U C66U A69G A70G C71U | -0.361 |
| G1A C27U A43C C66A A70G C71U | -0.35 |
| G1A G6A A70G C71U | -0.115 |
| G1A C27U C46U C66A A69G A70G C71U | -0.193 |
| G1A C27U C66U C71U | -0.322 |
| G1A C27U A43C C66A A69G A70U | -0.391 |
| G1A C27U A43C C66A A69G A70G | -0.279 |
| G1A C66U A69G C71U | -0.515 |
| G1A G6A A69G A70G C71U | -0.178 |
| G1A G6A A43C C46U A69G A70U C71U | -0.473 |
| G1A C66A A69G A70G C71U | -0.158 |
| G1A A43C C46U C66U A69G A70U | -0.259 |
| G1A A43C C46U C66U A69G A70G | -0.222 |
| G1A G6A A43C C46U C66A A69G A70G C71U | -0.261 |
| G1A G6A A43C C66U A69G C71U | -0.811 |
| G1A G6A A43C A69G A70G C71U | -0.248 |

| Variant | yeast fitness (ln) |
| --- | --- |
| G1A G6A A43C C46U C66U | -0.295 |
| G1A C27U C66U A70U | -0.152 |
| G1A C27U C66U A70G | -0.176 |
| G1A C27U C66U A69G A70U C71U | -0.364 |
| G1A G6A A43C | -0.204 |
| G1A G6A C27U A43C A69G A70U C71U | -0.684 |
| G1A G6A C27U A43C C46U A69G A70U | -0.259 |
| G1A G6A C27U A43C C46U A69G A70G | -0.265 |
| G1A C27U C66U A69G A70G | -0.211 |
| G1A C27U C66U A69G A70U | -0.295 |
| G1A C27U A43C C71U | -0.0801 |
| G1A C27U A43C A70U C71U | -0.269 |
| G1A C27U A43C | -0.163 |
| G1A C27U C46U A69G A70U | -0.118 |
| G1A C27U C46U A69G A70G | -0.166 |
| G1A G6A A43C C46U C66U A69G A70G | -0.184 |
| G1A G6A A43C C46U C66U A69G A70U | -0.479 |
| G1A G6A A43C C71U | -0.257 |
| G1A G6A A43C C66A A70U | -0.201 |
| G1A A70G | -0.204 |
| G1A A70U | -0.044 |
| G1A A43C C71U | -0.0202 |
| G1A A43C A70G C71U | -0.095 |
| G1A C27U C46U C66U | -0.215 |

| Variant | yeast fitness (ln) |
| --- | --- |
| G1A C27U C46U C66A | -0.151 |
| G1A A43C C46U C66A A69G A70U | -0.113 |
| G1A A43C C46U C66A A69G A70G | -0.169 |
| G1A C27U C66U A70G C71U | -0.225 |
| G1A C27U A43C C46U C66A A69G A70U | -0.352 |
| G1A C27U A43C C46U C66A A69G A70G | -0.189 |
| G1A C46U C66A C71U | -0.243 |
| G1A C66U C71U | -0.105 |
| G1A C27U A43C C66U | -0.242 |
| G1A C27U A43C C46U A70U C71U | -0.29 |
| G1A A43C C66U A69G C71U | -0.377 |
| G1A G6A C27U A43C C46U | -0.233 |
| G1A G6A A43C A69G C71U | -0.335 |
| G1A G6A A43C C46U A70U C71U | -0.191 |
| G1A C27U A43C C46U C66A C71U | -0.231 |
| G1A C46U C71U | -0.01 |
| G1A C46U A69G | -0.238 |
| G1A A69G A70U | -0.0407 |
| G1A A69G A70G | -0.137 |
| G1A C27U C46U C66U A69G C71U | -0.311 |
| G1A C46U A70U | -0.0349 |
| G1A C46U A70G | -0.226 |
| G1A G6A C27U | -0.134 |

— the RNAGym collection of RNA variant scans (doi:10.1038/s41586-018-0170-7)
